ChEMBL document CHEMBL1833790, “N-(2-{3-[3,5-bis(trifluoromethyl)phenyl]ureido}ethyl)-glycyrrhetinamide (6b): a novel anticancer glycyrrhetinic acid derivative that targets the proteasome and displays anti-kinase activity” (J Med Chem, 2011)
Active and inactive are the calls of the source. The rule behind the calls is not given here.

What was measured:
[1] = Growth inhibition in apoptosis-resistant human U373 after 3 days by MTT assay; type: functional, U-373MG ATCC; details: U373 MG, 72 h
Outline: (§1)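 Cells grown in RPMI with 10% heat-inactivated FCS, 4 mM glutamine, gentamicin and penicillin–streptomycin. Drug exposure 3 days, growth read by MTT colorimetric assay. Nine concentrations from 0.01 to 100 μM in semilog steps, six replicates each; IC50 derived per cell line.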

[2] = Chemical stability of the compound in MEM cell culture medium after 7 days by HPLC analysis; type: physicochemical; details: read-out: Stability
Outline: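 Compound incubated in MEM culture medium at 37 °C for 7 days, then analysed by HPLC on RX-C8 (5 μm) column with MeOH–water 90:10 (0.1% TFA), diode-array detection. Expressed as % of incubated compound recovered.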

U-373MG ATCC [3] = test: Inhibition of trypsin-like activity of 20S proteasome in human U373 cells at 3 uM after 2 days by bioluminescence assay; type: cell-based
Outline: (§2)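 U373 GBM cells seeded at 5000 cells/mL and grown 48 h, then treated for two days. Cells washed in PBS and permeabilised with 0.025% digitonin. Proteasome-Glo reagent added with Suc-LLVY-Glo (chymotrypsin-like), Z-LRR-Glo (trypsin-like) or Z-nLPnLD-Glo (caspase-like) substrate. Luminescence read after 10 min in the dark and normalised to a parallel MTT viability assay; triplicates. MG-132 at 0.5 μM used as reference.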

B16-F10 = test: Growth inhibition in mouse B16F10 after 3 days by MTT assay; type: functional; details: B16-F10, 72 h; outline: as §1
SK-MEL-28 = test: Growth inhibition in apoptosis-resistant human SK-MEL-28 after 3 days by MTT assay; type: functional; details: SK-MEL-28, 72 h; outline: as §1
A549 = test: Growth inhibition in apoptosis-resistant human A549 after 3 days by MTT assay; type: functional; details: A549, 72 h; outline: as §1
U-373MG ATCC [4] = test: Activation of caspase-like activity of 20S proteasome in human U373 cells at 3 uM after 2 days by bioluminescence assay; type: cell-based
Outline: (§3)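 Caspase-like site, substrate Z-nLPnLD-Glo. U373 cells were plated at 5000 cells/mL for 48 h, then treated two days. Cells were PBS-washed and permeabilised with 0.025% digitonin before Proteasome-Glo reagent was added. Luminescence was read after 10 min in the dark. Triplicates, normalised to a parallel MTT viability assay under identical conditions.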

MCF7 = test: Growth inhibition in apoptosis-sensitive human MCF7 after 3 days by MTT assay; type: functional; details: MCF7, 72 h; outline: as §1
U-373MG ATCC [5] = test: Activation of chymotrypsin-like activity of 20S proteasome in human U373 cells at 3 uM after 2 days by bioluminescence assay; type: cell-based
Outline: (§4)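 Chymotrypsin-like site, substrate Suc-LLVY-Glo. U373 cells were seeded at 5000 cells/mL for 48 h and exposed two days. After a PBS wash and 0.025% digitonin permeabilisation, Proteasome-Glo reagent was added. Bioluminescence was read after 10 min dark incubation. Triplicates, normalised by a concurrent MTT viability assay run in identical conditions.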

Hs 683 = test: Growth inhibition in apoptosis-sensitive human Hs683 after 3 days by MTT assay; type: functional; details: Hs 683, 72 h; outline: as §1
PC-3 = test: Growth inhibition in apoptosis-sensitive human PC3 after 3 days by MTT assay; type: functional; details: PC-3, 72 h; outline: as §1
[6] = target: T1, Peroxisome proliferator-activated receptor gamma (Homo sapiens) (UniProt P37231); test: Inhibition of PPARgamma activity in human U373 cells at 3 uM after 6 hrs by spectrophotometric analysis relative to control; type: cell-based; details: U-373MG ATCC
T1 sequence (whole entry): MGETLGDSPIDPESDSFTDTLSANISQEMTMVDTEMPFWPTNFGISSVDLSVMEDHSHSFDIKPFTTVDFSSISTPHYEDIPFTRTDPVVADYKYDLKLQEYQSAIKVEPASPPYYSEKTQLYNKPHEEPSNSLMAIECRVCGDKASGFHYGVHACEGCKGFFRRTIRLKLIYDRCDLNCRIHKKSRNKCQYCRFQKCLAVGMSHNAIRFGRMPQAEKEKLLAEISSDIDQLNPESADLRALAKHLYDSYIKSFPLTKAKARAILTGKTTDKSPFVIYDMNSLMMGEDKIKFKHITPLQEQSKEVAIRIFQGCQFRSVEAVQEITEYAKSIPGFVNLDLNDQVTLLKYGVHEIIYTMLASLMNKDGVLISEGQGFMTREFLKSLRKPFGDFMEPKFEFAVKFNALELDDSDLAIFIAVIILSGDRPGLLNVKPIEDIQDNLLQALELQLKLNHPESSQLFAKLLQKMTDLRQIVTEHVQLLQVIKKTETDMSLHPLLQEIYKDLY
Outline: (§5)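 Human U373 glioblastoma cells exposed to compound for 6 h, then detached with trypsin. Nuclear extracts prepared by hypotonic lysis with Nonidet P-40 and extraction buffer with protease inhibitor, clarified at 14 000 g, 4 °C. Extracts bound overnight at 4 °C in a PPAR-γ transcription factor ELISA kit, with primary antibody then HRP anti-rabbit. Absorbance read at 450 nm; triplicates, mean ± SD versus control.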

T98G = test: Growth inhibition in apoptosis-resistant human T98G after 3 days by MTT assay; type: functional; details: 72 h; outline: as §1
[7] = target: T1, Peroxisome proliferator-activated receptor gamma (Homo sapiens); test: Inhibition of PPARgamma activity in human U373 cells at 80 uM after 6 hrs by spectrophotometric analysis relative to control; type: cell-based; details: U-373MG ATCC; outline: as §5
U-373MG ATCC [8] = test: Inhibition of trypsin-like activity of 20S proteasome in human U373 cells at 80 uM after 2 days by bioluminescence assay; type: cell-based; outline: as §2
U-373MG ATCC [9] = test: Activation of chymotrypsin-like activity of 20S proteasome in human U373 cells at 80 uM after 2 days by bioluminescence assay; type: cell-based; outline: as §4
U-373MG ATCC [10] = test: Activation of caspase-like activity of 20S proteasome in human U373 cells at 80 uM after 2 days by bioluminescence assay; type: cell-based; outline: as §3
U-373MG ATCC [11] = test: Activation of caspase-like activity of 20S proteasome in human U373 cells at 30 uM after 2 days by bioluminescence assay; type: cell-based; outline: as §3
U-373MG ATCC [12] = test: Activation of chymotrypsin-like activity of 20S proteasome in human U373 cells at 30 uM after 2 days by bioluminescence assay; type: cell-based; outline: as §4
[13] = target: T1, Peroxisome proliferator-activated receptor gamma (Homo sapiens); test: Inhibition of PPARgamma activity in human U373 cells at 30 uM after 6 hrs by spectrophotometric analysis relative to control; type: cell-based; details: U-373MG ATCC; outline: as §5
U-373MG ATCC [14] = test: Inhibition of trypsin-like activity of 20S proteasome in human U373 cells at 30 uM after 2 days by bioluminescence assay; type: cell-based; outline: as §2
[15] = target: T1, Peroxisome proliferator-activated receptor gamma (Homo sapiens); test: Inhibition of PPARgamma activity in human U373 cells at 60 uM after 6 hrs by spectrophotometric analysis relative to control; type: cell-based; details: U-373MG ATCC; outline: as §5
U-373MG ATCC [16] = test: Inhibition of trypsin-like activity of 20S proteasome in human U373 cells at 60 uM after 2 days by bioluminescence assay; type: cell-based; outline: as §2
U-373MG ATCC [17] = test: Activation of caspase-like activity of 20S proteasome in human U373 cells at 60 uM after 2 days by bioluminescence assay; type: cell-based; outline: as §3
U-373MG ATCC [18] = test: Activation of chymotrypsin-like activity of human proteasome in U373 at 60 uM after 2 days by bioluminescence assay; type: cell-based; outline: as §4
U-373MG ATCC [19] = test: Inhibition of trypsin-like activity of 20S proteasome in human U373 cells at 70 uM after 2 days by bioluminescence assay; type: cell-based; outline: as §2
U-373MG ATCC [20] = test: Activation of chymotrypsin-like activity of 20S proteasome in human U373 cells at 70 uM after 2 days by bioluminescence assay; type: cell-based; outline: as §4
[21] = target: T1, Peroxisome proliferator-activated receptor gamma (Homo sapiens); test: Inhibition of PPARgamma activity in human U373 cells at 70 uM after 6 hrs by spectrophotometric analysis relative to control; type: cell-based; details: U-373MG ATCC; outline: as §5
U-373MG ATCC [22] = test: Activation of caspase-like activity of 20S proteasome in human U373 cells at 70 uM after 2 days by bioluminescence assay; type: cell-based; outline: as §3
U-373MG ATCC [23] = test: Inhibition of trypsin-like activity of 20S proteasome in human U373 cells at 25 uM after 2 days by bioluminescence assay; type: cell-based; outline: as §2
U-373MG ATCC [24] = test: Activation of chymotrypsin-like activity of 20S proteasome in human U373 cells at 25 uM after 2 days by bioluminescence assay; type: cell-based; outline: as §4
U-373MG ATCC [25] = test: Activation of caspase-like activity of 20S proteasome in human U373 cells at 25 uM after 2 days by bioluminescence assay; type: cell-based; outline: as §3
[26] = target: T1, Peroxisome proliferator-activated receptor gamma (Homo sapiens); test: Inhibition of PPARgamma activity in human U373 cells at 25 uM after 6 hrs by spectrophotometric analysis relative to control; type: cell-based; details: U-373MG ATCC; outline: as §5

SMILES | GI50 [1] [µM] | remaining at 168 h [2] [%] | GI50 (B16-F10) [µM] | GI50 (SK-MEL-28) [µM] | GI50 (A549) [µM] | GI50 (MCF7) [µM] | GI50 (Hs 683) [µM] | GI50 (PC-3) [µM] | GI50 (T98G) [µM] | also measured
COc1cc(/C=C/C(C)=O)ccc1OC(=O)[C@@]1(C)CC[C@]2(C)CC[C@]3(C)C(=CC(=O)[C@@H]4[C@@]5(C)CC[C@H](O)C(C)(C)[C@@H]5CC[C@]43C)[C@@H]2C1 | 2 | 68 | 3 | 3 | 2 | 3 | 3 | 2 | 3 | inhibition (U-373MG ATCC [3]): Active; Activity (U-373MG ATCC [4]): Active; Activity (U-373MG ATCC [5]): Active; inhibition [6]: Active
COc1ccc(CCNC(=O)[C@@]2(C)CC[C@]3(C)CC[C@]4(C)C(=CC(=O)[C@@H]5[C@@]6(C)CCC(=O)C(C)(C)[C@@H]6CC[C@]54C)[C@@H]3C2)cc1 | 69 | 93 | 49 | > 100 | > 100 | 56 | 91 | 52 | > 100 | inhibition [7]: Active; inhibition (U-373MG ATCC [8]): Active; Activity (U-373MG ATCC [9]): Active; Activity (U-373MG ATCC [10]): Active
COC(=O)[C@@]1(C)CC[C@]2(C)CC[C@]3(C)C(=CC(=O)[C@@H]4[C@@]5(C)C=C(I)C(=O)C(C)(C)[C@@H]5CC[C@]43C)[C@@H]2C1 | 42 | 89 | 23 | 32 | 42 | 28 | 48 | 36 | 6 | Activity (U-373MG ATCC [11]): Active; Activity (U-373MG ATCC [12]): Active; inhibition [13]: Active; inhibition (U-373MG ATCC [14]): Active
COc1ccc(CCNC(=O)[C@@]2(C)CC[C@]3(C)CC[C@]4(C)C(=CC(=O)[C@@H]5[C@@]6(C)CC[C@H](O)C(C)(C)[C@@H]6CC[C@]54C)[C@@H]3C2)cc1OC | 43 | 86 | 37 | > 100 | 52 | 34 | 59 | 34 | 91 | inhibition [15]: Active; inhibition (U-373MG ATCC [16]): Active; Activity (U-373MG ATCC [17]): Active; Activity (U-373MG ATCC [18]): Active
COc1ccc2[nH]cc(CCNC(=O)[C@@]3(C)CC[C@]4(C)CC[C@]5(C)C(=CC(=O)[C@@H]6[C@@]7(C)CC[C@H](O)C(C)(C)[C@@H]7CC[C@]65C)[C@@H]4C3)c2c1 | 75 | 94 | 31 | > 100 | 40 | 38 | 57 | 43 | > 100 | inhibition (U-373MG ATCC [19]): Active; Activity (U-373MG ATCC [20]): Active; inhibition [21]: Active; Activity (U-373MG ATCC [22]): Active
CC1(C)[C@@H](O)CC[C@]2(C)[C@H]3C(=O)C=C4[C@@H]5C[C@@](C)(C(=O)NCCNC(=S)Nc6ccccc6)CC[C@]5(C)CC[C@@]4(C)[C@]3(C)CC[C@@H]12 | 29 | 94 | 34 | 38 | 31 | 30 | 8 | 9 | 25 | inhibition (U-373MG ATCC [23]): Active; Activity (U-373MG ATCC [24]): Active; Activity (U-373MG ATCC [25]): Active; inhibition [26]: Active
